Test results as given in ChEMBL document CHEMBL4334422, “Toxicities and beneficial protection of H2S donors based on nonsteroidal anti-inflammatory drugs” (Medchemcomm, 2019).
The source made the active and inactive calls. The rule behind the calls is not given here.

Key:
[1] = Toxicity in Wistar kyoto rat assessed as nitrite level in urine at 0.01 mmol/kg, ip administered for 14 days; assay type: organism-based; conditions: in vivo, 336 h
How it was run: (§1)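 Normal WKY rats, 6 per group, received an intraperitoneal injection once daily for 14 consecutive days. The compound was dissolved in 10% 1,3-propanediol, and controls received an equal volume of vehicle. Urine was collected in metabolic cages during dosing. At the end, blood was drawn from the eyeball for haematology, and urinalysis values were compared with the vehicle group.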

[2] = Half life of compound in pH 7.4 phosphate buffer at 40 mM in presence of TECP or cysteine by methylene blue dye based UV-Vis spectrophotometric method; assay type: physicochemical; conditions: phosphate buffer with TECP or cysteine
How it was run: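 A 40 mM compound solution in pH 7.4 phosphate buffer was mixed with TECP or L-cysteine (1.0 mM) as promoter. Aliquots were mixed with methylene blue reagent, and after 20 min absorbance was read at 670 nm. H₂S was quantified against a Na₂S standard curve, and concentration-versus-time release curves were plotted to give half-lives.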

[3] = Toxicity in Wistar kyoto rat assessed as leukocyte count in blood at 0.01 mmol/kg, ip administered for 14 days (reference value: 6.88 10^9/L); assay type: organism-based; conditions: in vivo, 336 h; how it was run: as §1
[4] = Toxicity in Wistar kyoto rat assessed as neutrophil ratio in blood at 0.01 mmol/kg, ip administered for 14 days (reference value: 54.7%); assay type: organism-based; conditions: in vivo, 336 h; how it was run: as §1
[5] = Toxicity in Wistar kyoto rat assessed as lymphocyte ratio in blood at 0.01 mmol/kg, ip administered for 14 days (reference value: 42.1%); assay type: organism-based; conditions: in vivo, 336 h; how it was run: as §1
[6] = Toxicity in Wistar kyoto rat assessed as monocyte ratio in blood at 0.01 mmol/kg, ip administered for 14 days (reference value: 0.5%); assay type: organism-based; conditions: in vivo, 336 h; how it was run: as §1
[7] = Toxicity in Wistar kyoto rat assessed as eosinophil ratio in blood at 0.01 mmol/kg, ip administered for 14 days (reference value: 1.8%); assay type: organism-based; conditions: in vivo, 336 h
How it was run: (§2)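 Normal WKY rats (6 per group) received compound in 10% 1,3-propanediol intraperitoneally daily for 14 days. Controls received an equal volume of vehicle. Urine was collected in metabolic cages throughout dosing. At the end of dosing, blood was taken from the eyeball for haematology, and urine parameters were analysed.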

[8] = Toxicity in Wistar kyoto rat assessed as basophilic ratio in blood at 0.01 mmol/kg, ip administered for 14 days (reference value: 2.2%); assay type: organism-based; conditions: in vivo, 336 h; how it was run: as §2
[9] = Toxicity in Wistar kyoto rat assessed as red blood cell count in blood at 0.01 mmol/kg, ip administered for 14 days (reference value: 6.83 10^12/L); assay type: organism-based; conditions: in vivo, 336 h; how it was run: as §1
[10] = Toxicity in Wistar kyoto rat assessed as hemoglobin count in blood at 0.01 mmol/kg, ip administered for 14 days (reference value: 138 g/L); assay type: organism-based; conditions: in vivo, 336 h; how it was run: as §2
[11] = Toxicity in Wistar kyoto rat assessed as platelet count in blood at 0.01 mmol/kg, ip administered for 14 days (reference value: 670 10^9/L); assay type: organism-based; conditions: in vivo, 336 h; how it was run: as §1
[12] = Toxicity in Wistar kyoto rat assessed as ketone body level in urine at 0.01 mmol/kg, ip administered for 14 days (reference value: 4 umol/L); assay type: organism-based; conditions: in vivo, 336 h; how it was run: as §1
[13] = Toxicity in Wistar kyoto rat assessed as urobilinogen level in urine at 0.01 mmol/kg, ip administered for 14 days (reference value: 1 umol/L); assay type: organism-based; conditions: in vivo, 336 h; how it was run: as §1
[14] = Toxicity in Wistar kyoto rat assessed as bilirubin level in urine at 0.01 mmol/kg, ip administered for 14 days (reference value: 10 umol/L); assay type: organism-based; conditions: in vivo, 336 h; how it was run: as §2
[15] = Toxicity in Wistar kyoto rat assessed as occult blood cells level in urine at 0.01 mmol/kg, ip administered for 14 days (reference value: 10 /uL); assay type: organism-based; conditions: in vivo, 336 h; how it was run: as §1
[16] = Toxicity in Wistar kyoto rat assessed as protein level in urine at 0.01 mmol/kg, ip administered for 14 days (Rvb =0 g/L); assay type: organism-based; conditions: in vivo, 336 h; how it was run: as §1
[17] = Toxicity in Wistar kyoto rat assessed as leukocyte in urine at 0.01 mmol/kg, ip administered for 14 days (reference value: 10 ca cells/uL); assay type: organism-based; conditions: in vivo, 336 h; how it was run: as §1
[18] = Toxicity in Wistar kyoto rat assessed as glucose in urine at 0.01 mmol/kg, ip administered for 14 days; assay type: organism-based; conditions: in vivo, 336 h; how it was run: as §2
[19] = Toxicity in Wistar kyoto rat assessed as proportion in urine at 0.01 mmol/kg, ip administered for 14 days (reference value: 1.01); assay type: organism-based; conditions: in vivo, 336 h; how it was run: as §1
[20] = Toxicity in Wistar kyoto rat assessed as urine pH at 0.01 mmol/kg, ip administered for 14 days (reference value: 8.4); assay type: organism-based; conditions: in vivo, 336 h; how it was run: as §1
[21] = Toxicity in Wistar kyoto rat assessed as Vc in urine at 0.01 mmol/kg, ip administered for 14 days; assay type: organism-based; conditions: in vivo, 336 h; how it was run: as §2
[22] = Toxicity in Wistar kyoto rat assessed as intact hepatic lobule structure at 10 mg/kg, ip administered for 14 days by H and E staining based assay; assay type: organism-based; conditions: in vivo, 336 h
How it was run: (§3)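 WKY rats were dosed intraperitoneally at 10 mg/kg daily for 14 days, using the 10% 1,3-propanediol vehicle, with a vehicle control group. Liver and kidney were collected and fixed immediately in 4% glutaraldehyde. Sections were stained with haematoxylin and eosin and scored for structural change under light microscopy.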

[23] = Toxicity in Wistar kyoto rat assessed as swollen hepatocytes at 10 mg/kg, ip administered for 14 days by H and E staining based assay; assay type: organism-based; conditions: in vivo, 336 h; how it was run: as §3
[24] = system: H9c2; test: Cytotoxicity against rat H9c2 cells assessed as reduction in cell viability at 10 to 80 uM incubated for 24 hrs; assay type: cell-based; conditions: h9c2, 24 h
How it was run: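 Rat cardiac H9c2 cells were grown in DMEM with 10% FBS and penicillin/streptomycin at 37 °C and 5% CO₂. They were seeded at 5×10⁴ cells/mL and allowed to adhere for 8 h. Cells were exposed to 10, 40 or 80 µM compound for 24 h, and survival was compared with untreated cells.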

[25] = system: H9c2; test: Cytoprotective activity against H2O2-induced toxicity in rat H9c2 cells assessed as increase in cell viability pretreated with compound followed by H2O2 addition and measured after 1 hrs relative to control; assay type: functional
How it was run: (§4)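 H9c2 cells were injured with H₂O₂ (400 µM) for 1, 4 or 8 h to give light, medium and heavy damage, in the presence of compound at 10–80 µM. Acetaminophen or ibuprofen served as controls. Viability was measured as mean ± SD of three experiments. SOD and MDA contents were measured as mean ± SD of four experiments. Morphology was assessed by Giemsa staining under light microscopy.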

[26] = system: H9c2; test: Cytoprotective activity against H2O2-induced toxicity in rat H9c2 cells assessed as increase in cell viability at 80 uM pretreated with compound followed by H2O2 addition and measured after 1 hrs relative to control; assay type: functional; how it was run: as §4
[27] = system: H9c2; test: Cytoprotective activity against H2O2-induced toxicity in rat H9c2 cells assessed as increase in cell viability at 10 to 80 uM pretreated with compound followed by H2O2 addition and measured after 8 hrs relative to control; assay type: functional; how it was run: as §4
[28] = system: H9c2; test: Cytoprotective activity against H2O2-induced toxicity in rat H9c2 cells assessed as increase in SOD level at 10 to 80 uM pretreated with compound followed by H2O2 addition and measured after 8 hrs; assay type: functional, cell-based; how it was run: as §4
[29] = system: H9c2; test: Cytoprotective activity against H2O2-induced toxicity in rat H9c2 cells assessed as decrease in MDA level pretreated with compound followed by H2O2 addition and measured after 8 hrs; assay type: functional, cell-based; how it was run: as §4

Row | half-life at 40000 µM [2] | SMILES | Activity [1] | Activity [3] | Activity [4] | Activity [5] | Activity [6] | Activity [7] | Activity [8] | Activity [9] | Activity [10] | Activity [11] | Activity [12] | Activity [13] | Activity [14] | Activity [15] | Activity [16] | Activity [17] | Activity [18] | Ratio [19] | pH [20] | other results
1 | 20.1 min | CC(C)Cc1ccc(C(C)C(=O)Oc2ccc(C(N)=S)cc2)cc1 (stereo not given) | Non-Toxic | 1.72 ×10⁹ /L | 44.4% | 52.8% | 1.8% | 1% | 0% | 5.5 ×10¹² /L | 119 g/L | 161 ×10⁹ /L | Non-Toxic | 16 µmol/L | 17 µmol/L | Non-Toxic | 3 g/L | 70 µL⁻¹ | Non-Toxic | 1.005 | 7.5 | Activity [21]: Non-Toxic; Activity [22]: Non-Toxic; Activity [23]: Toxic; Activity [24]: Non-Toxic; Activity [25]: Dose-dependent effect; Activity [26]: 11.9%; Activity [27]: < 5%; Activity [28]: Active; Activity [29]: Dose-dependent effect
2 | 14.1 min | CC(=O)Nc1ccc(OC(=O)CCCCC2CCSS2)cc1 (stereo not given) | Non-Toxic | 2.89 ×10⁹ /L | 31.7% | 64.2% | 1.3% | 2.6% | 0.2% | 6.08 ×10¹² /L | 135 g/L | 194 ×10⁹ /L | 4000 µmol/L | 3.3 µmol/L | 12 µmol/L | 80 µL⁻¹ | 3.2 g/L | Non-Toxic | Non-Toxic | 1.005 | 7.5 | Activity [21]: Non-Toxic; Activity [24]: Non-Toxic; Activity [25]: Dose-dependent effect; Activity [26]: 13.3%; Activity [27]: 8.6%; Activity [28]: Active; Activity [29]: Dose-dependent effect
3 | 1.4 min | CC(C)Cc1ccc(C(C)C(=O)Oc2ccc(-c3cc(=S)ss3)cc2)cc1 (stereo not given) | Toxic | 3.27 ×10⁹ /L | 35.9% | 60.4% | 0.9% | 2.6% | 0.2% | 5.9 ×10¹² /L | 136 g/L | 114 ×10⁹ /L | 500 µmol/L | 66 µmol/L | 50 µmol/L | Non-Toxic | 3 g/L | 500 µL⁻¹ | Non-Toxic | 1.005 | 7.5 | Activity [21]: Non-Toxic; Activity [22]: Non-Toxic; Activity [23]: Toxic; Activity [24]: Non-Toxic; Activity [25]: Dose-dependent effect; Activity [26]: 9.4%; Activity [27]: < 5%; Activity [28]: Active; Activity [29]: Dose-dependent effect
